This note sets out measurements from PubChem BioAssay.

Activity calls are given as the source filed them.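 The calls were made as follows, unless noted: active = potentiation averaged over duplicate wells exceeding buffer-only control mean by more than 3 SD; inactive = the rest.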

A short description of assay [1]: nonspecific flux increase, KCNQ1-free cells – parental CHO cells, counter-screen for KCNQ1 potentiator project (AID 493006;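 active = duplicate-averaged activation above buffer control mean plus 5 SD of those controls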). To be noted: parental CHO-K1 cells, FluxOR thallium flux, at 10 µM; stronger effect = higher value. In short, it runs like this:
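Assay system: Untransfected host CHO-K1 cells with FluxOR thallium dye | Probe or stimulus: Potassium/thallium depolarization pulse | Schedule: Overnight 37 °C plating, 90 min RT dye, 20 min compound | Detection: Kinetic thallium-flux fluorescence | Read-out: Max-minus-min fluorescence over baseline, percent of buffer-to-R-L3 span | Benchmarks: Low control buffer, high control R-L3 activator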
(In general: The purpose of a counterscreen is to sort out artefacts and off-target activity.)

The target of assay [2] is Potassium voltage-gated channel subfamily KQT member 1 (Homo sapiens) (UniProt P51787). Kind of assay: enhancement of KCNQ1 channel thallium flux – FluxOR thallium flux, CHO cells, duplicates, confirmation (AID 493007).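 As to outcome: cells depolarized by a potassium plus thallium sulfate stimulus after compound.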 The following applies: KCNQ1 cell line, FluxOR thallium flux fluorescence, at 10 µM; stronger effect = higher value, % of reference activator effect, buffer zero. The method, boiled down:
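Material: KCNQ1-expressing CHO cell line; Incubation: FluxOR dye loading 90 min, compound exposure 20 min, room temperature; Detection: FluxOR Tl+ flux fluorescence, 10 s baseline plus 110 s recording; Read-out: percent activation between buffer and R-L3 responses; Control set: buffer-only wells as 0% and R-L3 activator as 100%; Replication: duplicate wells per compound.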

Assay [3] concerns the target Potassium voltage-gated channel subfamily KQT member 2 (Rattus norvegicus) (UniProt O88943). Put plainly: KCNQ2 thallium flux enhancement – KCNQ2-CHO-K1 cells, selectivity assay for KCNQ1 potentiator project (AID 493009;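 active = mean duplicate potentiation above the buffer control mean plus 5 SD of buffer wells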;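 also: assay conditions were tuned for KCNQ1 rather than KCNQ2 modulators; signal is max minus min fluorescence divided by baseline after thallium stimulus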). To be noted: FluxOR thallium flux fluorescence, at 10 µM; stronger effect = higher value, scaled: buffer 0, activator control 100.
Assay [4] addresses Potassium voltage-gated channel subfamily KQT member 1 (Homo sapiens) (UniProt P51787). Kind of assay: KCNQ1 activators by electrophysiology – IonWorks patch clamp, KCNQ1-CHO cells, orthogonal assay for KCNQ1 potentiator project, confirmation (AID 493184;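 active = current rise at least 3 SD above the untreated control mean in each of two repeat wells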). To be noted: automated patch clamp current, at 10 µM; stronger effect = higher value. In short, it runs like this:
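assay system = KCNQ1-expressing CHO cells | medium = external bath solution at pH 7.4 | probe or stimulus = 2,000 ms depolarization, -90 to +40 mV | compound dosing = 10 µM final, single point | measured by = automated voltage clamp, amphotericin B perforated patch | measure = percent current increase versus pre-compound level | replication = duplicates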
For orientation: Patch clamp records ionic current or voltage across a cell membrane.

Sequence of Potassium voltage-gated channel subfamily KQT member 2 (Rattus norvegicus) (O88943 whole entry, looked up): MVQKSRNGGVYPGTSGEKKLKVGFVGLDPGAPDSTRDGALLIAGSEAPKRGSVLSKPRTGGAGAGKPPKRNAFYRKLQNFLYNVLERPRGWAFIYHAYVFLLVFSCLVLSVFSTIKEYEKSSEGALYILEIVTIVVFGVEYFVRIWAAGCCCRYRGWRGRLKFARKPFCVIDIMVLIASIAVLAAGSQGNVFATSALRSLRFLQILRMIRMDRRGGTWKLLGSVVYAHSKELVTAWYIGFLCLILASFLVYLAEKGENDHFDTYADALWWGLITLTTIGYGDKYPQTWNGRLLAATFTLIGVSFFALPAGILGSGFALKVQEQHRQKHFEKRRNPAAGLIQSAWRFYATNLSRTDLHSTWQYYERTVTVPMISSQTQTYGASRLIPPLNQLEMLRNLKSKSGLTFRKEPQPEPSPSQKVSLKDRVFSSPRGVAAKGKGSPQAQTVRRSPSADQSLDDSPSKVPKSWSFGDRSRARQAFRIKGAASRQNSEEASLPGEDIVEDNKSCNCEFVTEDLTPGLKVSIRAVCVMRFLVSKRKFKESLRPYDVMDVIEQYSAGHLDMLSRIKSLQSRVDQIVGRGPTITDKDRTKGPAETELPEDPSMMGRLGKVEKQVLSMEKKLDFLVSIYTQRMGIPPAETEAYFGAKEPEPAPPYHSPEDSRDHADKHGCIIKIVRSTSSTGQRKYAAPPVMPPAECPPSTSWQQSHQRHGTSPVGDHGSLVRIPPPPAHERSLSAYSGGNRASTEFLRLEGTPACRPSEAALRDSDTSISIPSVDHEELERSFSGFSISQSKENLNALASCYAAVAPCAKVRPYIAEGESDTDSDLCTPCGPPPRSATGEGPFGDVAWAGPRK
Sequence of Potassium voltage-gated channel subfamily KQT member 1 (Homo sapiens) (P51787 whole entry, looked up): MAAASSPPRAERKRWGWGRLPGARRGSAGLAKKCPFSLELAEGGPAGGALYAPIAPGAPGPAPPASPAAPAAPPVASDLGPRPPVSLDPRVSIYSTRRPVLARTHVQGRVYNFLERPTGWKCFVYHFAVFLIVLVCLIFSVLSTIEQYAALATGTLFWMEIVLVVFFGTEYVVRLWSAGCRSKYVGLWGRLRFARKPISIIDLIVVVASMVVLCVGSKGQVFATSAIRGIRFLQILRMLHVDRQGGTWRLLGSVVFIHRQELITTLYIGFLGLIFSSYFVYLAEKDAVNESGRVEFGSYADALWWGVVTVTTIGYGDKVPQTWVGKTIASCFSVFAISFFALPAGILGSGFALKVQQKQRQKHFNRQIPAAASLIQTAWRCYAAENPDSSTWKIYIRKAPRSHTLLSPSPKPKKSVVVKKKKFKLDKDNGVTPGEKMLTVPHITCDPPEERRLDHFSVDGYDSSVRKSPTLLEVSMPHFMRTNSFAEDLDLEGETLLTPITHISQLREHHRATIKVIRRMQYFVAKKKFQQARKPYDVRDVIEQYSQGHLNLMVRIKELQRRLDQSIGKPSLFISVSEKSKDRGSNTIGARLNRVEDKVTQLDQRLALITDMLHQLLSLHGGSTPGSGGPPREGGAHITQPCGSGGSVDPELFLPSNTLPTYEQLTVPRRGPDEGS

As for `O=C(Cn1c(C(F)(F)F)nc2ccccc21)N=Nc1c(O)[nH]c2ccc(Br)cc12`, the outcome in assay [1], in assay [2], in assay [3] and in assay [4] was inactive.

Consider `CCOC(=O)c1sc2nc(C)nc(SCC(=O)N(C)C3CCS(=O)(=O)C3)c2c1C` (stereo not given), for which the result in assay [1] and in assay [4] was inactive. Moreover, the results for the potentiation in assay [2] and in assay [3] were 17.5% (active) and 142% (active), respectively.

As for `O=C(Cn1c(=O)oc2ccccc21)N1CCN(c2ccc(N3CCOCC3)nn2)CC1`, the result in assay [1], in assay [2], in assay [3] and in assay [4] was inactive.

With `CC(C)CC(=O)O/N=C1\C(=O)N(c2ccccc2)c2ccccc21`, the result in assay [1], in assay [2], in assay [3] and in assay [4] was inactive.

As to `Cc1ccccc1C(=O)NC1CC(C)(C)NC(C)(C)C1`, the outcome in assay [1], in assay [2], in assay [3] and in assay [4] was inactive.

For the compound `O=C(N/N=C/c1ccccn1)c1sc2ccccc2c1Cl`, the activation in assay [1] was 156% (active). Also, the potentiation was 41% (active) in assay [2] and 207% (active) in assay [3]. Besides, in assay [4], the result was inactive.

As for `Cc1ccc(C(=O)Sc2cccccc2=O)cc1`, in assay [1], the activation is 230% (active). Moreover, the results for the potentiation in assay [2] and in assay [3] were 37.5% (active) and 228% (active), respectively. Moreover, in assay [4], the result was inactive.

For `O=C(NC(=S)Nc1ccc(N2CCCCC2)cc1)c1ccco1`, in assay [1], the activation is 214% (active). For the same compound, the figures for the potentiation in assay [2] and in assay [3] were 180% (active) and 228% (active), respectively. Further, the outcome in assay [4] was inactive.

For the compound `O=C1NC(=S)SC1=C1CCCC1`, the activation in assay [1] was 142% (active). Moreover, the potentiation in assay [2] is 24.5% (active); in assay [3], 166% (active). In addition, the result in assay [4] was inactive.

As to `Fc1ccc(/C=N/NC(=S)Nc2ccc(Cl)cc2)cc1F`, the result in assay [1], in assay [2], in assay [3] and in assay [4] was inactive.

Turning to `Oc1[nH]c2ccc(Br)cc2c1N=NC(=S)Nc1ccc(F)cc1`, the outcome in assay [1] and in assay [4] was inactive. The potentiation in assay [2] is 43.5% (active); in assay [3] it was 160% (active).

Take `Cc1ccccc1NS(=O)(=O)c1ccc2[nH]cc(C(=O)N(C)Cc3ccco3)c(=O)c2c1`: the result in assay [1], in assay [3] and in assay [4] was inactive. The potentiation in assay [2] was 44% (active).

On to `CCCSc1nnc(-c2cnn(-c3ccccc3)c2-n2cccc2)n1C`, for which the result in assay [1], in assay [2], in assay [3] and in assay [4] was inactive.

As to `CC1CCN(c2ncnc3ccccc23)CC1`, the result in assay [1], in assay [2], in assay [3] and in assay [4] was inactive.

On to `Nc1cc(=O)[nH]c(SCC(=O)N2CCN(S(=O)(=O)c3ccc4ccccc4c3)CC2)n1`, for which the outcome in assay [1], in assay [2], in assay [3] and in assay [4] was inactive.

`O=C(COc1ccccc1Cl)N(Cc1cccs1)C1CCS(=O)(=O)C1` (stereo not given): the outcome in assay [1], in assay [2], in assay [3] and in assay [4] was inactive.

As to `CC(=O)NC(CC(=O)O)C(=O)O` (stereo not given), the result in assay [1], in assay [2], in assay [3] and in assay [4] was inactive.

Consider `CCOC(=O)c1sc(NC(=S)NC(=O)c2ccc(OC)cc2)nc1C`, for which the outcome in assay [1], in assay [2], in assay [3] and in assay [4] was inactive.

On to `COc1cc(CNCCN2CCOCC2)ccc1OCc1ccc(Cl)cc1Cl`, for which the result in assay [1], in assay [2], in assay [3] and in assay [4] was inactive.

On to `CCC1CCC2(CC1)NC(CO)(CO)CO2` (stereo not given), for which the result in assay [1], in assay [2], in assay [3] and in assay [4] was inactive.

Consider `COc1ccc(NC(=O)C(=O)NNC(=O)c2cccs2)c(OC)c1`, for which the activation in assay [1] is 246% (active). Further, the potentiation in assay [2] was 37.5% (active); in assay [3] it was 220% (active). Besides, the outcome in assay [4] was inactive.

On to `CCCS(=O)(=O)c1c(S(=O)(=O)CCC)c2c(C(N)=O)cccn2c1C(=O)c1ccc(F)cc1`, for which the result in assay [1], in assay [2], in assay [3] and in assay [4] was inactive.

As to `Cc1ccc(CN2C(=O)CC(Nc3ccc(N4CCOCC4)cc3)C2=O)cc1` (stereo not given), the outcome in assay [1], in assay [2], in assay [3] and in assay [4] was inactive.

Take `COc1ccc(/C(O)=C2/C(=O)C(=O)N(CCCN(C)C)C2c2ccc(Cl)cc2)cc1OC` (stereo not given): the result in assay [1], in assay [2], in assay [3] and in assay [4] was inactive.

On to `Cc1ccc(C)c(NC(=S)NNC(=O)c2cc3c(s2)CCC(C)C3)c1` (stereo not given), for which, in assay [1], the activation was 192% (active). The potentiation in assay [2] is 48.5% (active); in assay [3], 237% (active). For the same compound, in assay [4], the result was inactive.

`COc1cccc2sc(Nc3nnc(-c4ccccc4Cl)o3)nc12`: the result in assay [1], in assay [3] and in assay [4] was inactive. Moreover, the potentiation in assay [2] is 112% (active).

Turning to `CCCCn1c(=S)[nH]c2ccccc2c1=O`, the activation in assay [1] is 160% (active). Further, the potentiation was 50.5% (active) in assay [2] and 187% (active) in assay [3]. In addition, in assay [4], the result was inactive.

In the case of `O=C(Nc1cc(=O)[nH]c(=O)[nH]1)c1cccc(Br)c1`, the result in assay [1], in assay [2], in assay [3] and in assay [4] was inactive.

In the case of `C=CCn1c(=S)[nH]c2ccc(Br)cc2c1=O`, the activation in assay [1] is 208% (active). Further, the potentiation is 51% (active) in assay [2] and 200% (active) in assay [3]. In assay [4], the result was inactive.

For the compound `CC(C)CCn1c(=O)c2ccccc2n2c(=S)[nH]nc12`, the outcome in assay [1], in assay [2], in assay [3] and in assay [4] was inactive.
